Laboratory results taken from ChEMBL document CHEMBL1221368, “Identification of small molecule compounds with higher binding affinity to guanine deaminase (cypin) than guanine” (Bioorg Med Chem, 2010).

Substrate: Nc1nc2[nH]cnc2c(=O)[nH]1
Test: Activity at GDA by colorimetric assay
How it was run: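 Purified rabbit liver guanine deaminase, 8 × 10^-3 U, incubated with guanine at 2, 5, 7, 10, 12, 15, 17 and 20 µM plus inhibitor at 8 or 20 µM. Run in TBS (25 mM Tris-HCl, 137 mM NaCl, 2.7 mM KCl) at pH 7.4 and 25 °C. Guanine hydrolysis followed as OD change at 245 nm. Kinetic constants taken from Lineweaver–Burk plots (1/V vs 1/S).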

B1: Guanine deaminase (Homo sapiens), Q9Y2T3 (protein)
chain: MCAAQMPPLAHIFRGTFVHSTWTCPMEVLRDHLLGVSDSGKIVFLEEASQQEKLAKEWCFKPCEIRELSHHEFFMPGLVDTHIHASQYSFAGSSIDLPLLEWLTKYTFPAEHRFQNIDFAEEVYTRVVRRTLKNGTTTACYFATIHTDSSLLLADITDKFGQRAFVGKVCMDLNDTFPEYKETTEESIKETERFVSEMLQKNYSRVKPIVTPRFSLSCSETLMGELGNIAKTRDLHIQSHISENRDEVEAVKNLYPSYKNYTSVYDKNNLLTNKTVMAHGCYLSAEELNVFHERGASIAHCPNSNLSLSSGFLNVLEVLKHEVKIGLGTDVAGGYSYSMLDAIRRAVMVSNILLINKVNEKSLTLKEVFRLATLGGSQALGLDGEIGNFEVGKEFDAILINPKASDSPIDLFYGDFFGDISEAVIQKFLYLGDDRNIEEVYVGGKQVVPFSSSV
Q: B1 was tested. Which Km did it give?
A: 11.2 µM
